In the library only some 1.6% were active in any assay of this set; here they are far more common.
proCasp7 act = counter-screen: procaspase-7 (human) activation; P55210; recombinant procaspase-7, Ac-DEVD-pNA absorbance 405 nm; D23A/D198A/D206A triple mutant, cannot self-cleave; scale: DMSO 0, 5 µM enzyme 100; activation, % at 8.5 µM; actives 0.093% (n = 330,000);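 active = percent activation above the screen-wide mean plus 3 SD, cut at about 25% in these data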
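buffer or medium = Zinc-free HEPES/NaCl buffer, pH 7.4 | material = Procaspase-7 triple mutant (PC-7 D3A) | input = 2 µM procaspase-7 mutant as dispensed | signal = Epi-absorbance of released pNA at 405 nm, two timepoints | timing = 1 h preincubation, 2 h reaction | replicates = singlicate compound testing | evaluation = % activation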
procasp3 activ = procaspase-3 (human) activation | recombinant procaspase-3 D3A, Ac-DEVD-pNA absorbance 405 nm | activation, % at 8.5 µM | actives 0.11% (n = 330,000);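 active = activation above the mean of all tested compounds plus 3 SD, cut at about 21% in these data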
Target sequence (P42574 whole entry D9A/D28A/D175A): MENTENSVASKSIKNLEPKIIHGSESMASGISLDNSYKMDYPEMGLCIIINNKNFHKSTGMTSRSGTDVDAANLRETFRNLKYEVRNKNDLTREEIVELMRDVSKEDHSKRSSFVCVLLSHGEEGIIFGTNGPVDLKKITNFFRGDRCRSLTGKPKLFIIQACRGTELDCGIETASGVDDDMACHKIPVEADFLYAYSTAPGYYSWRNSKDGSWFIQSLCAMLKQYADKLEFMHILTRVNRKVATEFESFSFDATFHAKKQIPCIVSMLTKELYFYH
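Assay system: Autoprocessing-dead procaspase-3 D3A mutant enzyme; also added: Ac-DEVD-pNA; doses: one concentration, 8.5 µM nominal, 0.8% DMSO; times: 1 h compound preincubation, 2 h substrate hydrolysis at 25 °C; technique: 405 nm absorbance of p-nitroaniline, reads at 0 and 120 min; measure: % activation between DMSO and enzyme-spiked controls; repeats: single replicate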
Neddyl block = cullin neddylation inhibition | P61081+Q13564 | TR-FRET cullin neddylation, biochemical | calls only at 25 µM | actives 0.58% (n = 360,000) | AID 651699; in the data active = inhibition above about 36%
KLK7 zymogen act = activates the human kallikrein-7 zymogen; activation, % at 7 µM; AID 652039; purified proKLK7, EDANS-DABCYL substrate fluorescence; 100% is mature enzyme control, 0% vehicle; actives 0.9% (n = 370,000);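 active = activation above the mean of all tested compounds plus 3 SD, computed per campaign excluding outliers beyond control limits, cut at about 13% in these data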
Target sequence (P49862 whole entry, looked up): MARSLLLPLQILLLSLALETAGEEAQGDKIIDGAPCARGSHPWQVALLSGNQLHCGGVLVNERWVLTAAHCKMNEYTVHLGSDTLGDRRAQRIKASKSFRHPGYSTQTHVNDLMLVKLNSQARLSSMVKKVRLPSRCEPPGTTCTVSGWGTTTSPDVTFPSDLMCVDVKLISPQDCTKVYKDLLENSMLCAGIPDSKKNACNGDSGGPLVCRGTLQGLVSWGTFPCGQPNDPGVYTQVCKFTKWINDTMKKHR
KLK7 act conf = confirmation of human kallikrein-7 zymogen activators; purified proKLK7, EDANS-DABCYL substrate fluorescence; scaled: vehicle 0, mature enzyme 100; shares compounds with KLK7 zymogen act; actives 68% (n = 3,200); activation, % at 7 µM; AID 686949;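 active = activation, as change over the incubation, above the mean of all tested compounds plus 3 SD, cut at about 13% in these data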
EDANS-DABCYL int = fluorescence interference counter-screen for KLK7 activators | shares compounds with KLK7 zymogen act | EDANS-DABCYL substrate fluorescence interference, no enzyme, 4 h; solvent 0%, active enzyme control 100% | activation, % at 7 µM | actives 80% (n = 3,200) | AID 686952;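 active = activation above the all-compound mean plus 3 SD, ignoring values outside control-based bounds, cut at about 4.8% in these data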;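 note: value is the 4 h activation minus the activation read at time zero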
K7 EDANS ctr = counter-screen for kallikrein-7 activators: EDANS-DABCYL interference, dose response. actives 20% (n = 250). shares compounds with KLK7 zymogen act. EC50, µM. EDANS-DABCYL peptide fluorescence interference, no enzyme;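 active = compounds that raise the fluorescence signal in this interference counterscreen, with EC50 at or below 10 µM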;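 note: intact quenched peptide substrate alone read at 355 nm excitation and 520 nm emission; signal is fluorescence gain from T0 to T4 after four hours at room temperature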
Of the large screens only hits and unclear results are named; the others gave an inactive call (follow-up assays come after a bar, where shown).

Cc1ccc(-c2cn3cccnc3n2)cc1NC(=O)c1cccs1	KLK7 zymogen act 33.0 (not shown: Neddyl block) | KLK7 act conf 35.2 | EDANS-DABCYL int 39.0
Nc1[nH]c(C(=O)c2ccccc2)c(-c2ccccc2Br)c1C(=O)NCCc1ccc(Cl)cc1Cl	none (no result: proCasp7 act, procasp3 activ)
N#CC1=C(SCC(=O)c2cc3ccccc3oc2=O)NC(=O)C(C#N)C12CCCC2 (stereo not given)	KLK7 zymogen act 27 | KLK7 act conf 55 | EDANS-DABCYL int 54
CNc1cncc(-c2cnn(CC(C)C)c2)n1	KLK7 zymogen act 33 (not shown: proCasp7 act, procasp3 activ, Neddyl block) | KLK7 act conf 72 | EDANS-DABCYL int 64
Cc1ccc(C)c(C2NC(=O)c3ccccc3N2)c1 (stereo not given)	KLK7 zymogen act 36.2 (not shown: Neddyl block) | KLK7 act conf 23.6 | EDANS-DABCYL int 20.6
O=C(NC(Cc1ccccc1)C(=O)O)C1CCN(S(=O)(=O)c2ccccc2C(F)(F)F)CC1 (stereo not given)	none
Cc1cccc(-n2c(O)c(C=Nc3ccc(O)cc3)c3ccccc3c2=O)n1	KLK7 zymogen act 18 | KLK7 act conf 23 | EDANS-DABCYL int 23
Cc1sc2nc(SCC(=O)NCc3ccco3)n(C)c(=O)c2c1C	none
O=C(c1nc2n(n1)C(c1ccc(Cl)cc1)C=C(c1ccccc1)N2)N1CCOCC1 (stereo not given)	KLK7 zymogen act 54.3 (not shown: Neddyl block) | KLK7 act conf inactive | EDANS-DABCYL int inactive
COc1cc2c(cc1OC)CN(CC(=O)Nc1cccc([N+](=O)[O-])c1)CC2	KLK7 zymogen act 27.9 | KLK7 act conf inactive | EDANS-DABCYL int inactive
CC(C)NC(=O)c1cc(C2CCCCN2S(=O)(=O)c2ccc(C#N)cc2)on1 (stereo not given)	none (no result: proCasp7 act, procasp3 activ)
CC(=O)OCCc1c2ccccc2c(CCCN(C)C)c2ccccc12	Neddyl block active, KLK7 zymogen act 16 | KLK7 act conf inactive | EDANS-DABCYL int inactive
CNc1cncc(-c2ccc(OC)cc2)n1	KLK7 zymogen act 25 (not shown: proCasp7 act, procasp3 activ, Neddyl block) | KLK7 act conf 49 | EDANS-DABCYL int 41 | K7 EDANS ctr inactive
Cc1ccc2nc3c(cc(C(=O)NCC4CCCO4)c(=N)n3C3CCCC3)c(=O)n2c1 (stereo not given)	KLK7 zymogen act 80.8 (not shown: Neddyl block) | KLK7 act conf 71.9 | EDANS-DABCYL int 81.0
COc1ccc(CN2CCOCC2)cc1	none
COC(=O)[C@]12C[C@H](CC(=O)NCc3cccs3)C(=O)N(Cc3ccco3)C1=C[C@H](C(C)C)O[C@@H]2C1CC1	none (no result: proCasp7 act, procasp3 activ, Neddyl block)
CCN1CCCC1CN=Cc1c(O)n(-c2ccccc2)c(=O)c2ccccc12 (stereo not given)	KLK7 zymogen act 16 | KLK7 act conf 16 | EDANS-DABCYL int 18
Cc1cccn2c(=O)c3cc(C(=O)NC4CCCC4)c(=N)n(C4CCCCC4)c3nc12	none (not shown: Neddyl block)
O=S1(=O)c2ccc(N3CCN(Cc4ccccc4F)CC3)cc2Oc2ccccc2CN1Cc1cn(Cc2cccc(C(F)(F)F)c2)nn1	none (no result: proCasp7 act, procasp3 activ, Neddyl block)
CNc1cncc(-c2cccc(NS(C)(=O)=O)c2)n1	KLK7 zymogen act 130 (not shown: proCasp7 act, procasp3 activ, Neddyl block) | KLK7 act conf 45 | EDANS-DABCYL int 57
O=C(NC(CO)(CO)CO)c1coc(=O)c(Br)c1	KLK7 zymogen act 40.6 | KLK7 act conf 54.2 | EDANS-DABCYL int 53.6
Cc1ccc(S(=O)(=O)[N-]c2nc3ccccc3nc2-n2cc[n+](Cc3ccccc3)c2)cc1	none (not shown: Neddyl block)
Cc1csc(SCC(=O)Nc2ccccc2C)n1	none
COC(=O)[C@]12C[C@H](CC(=O)NCc3cccc(C(F)(F)F)c3)C(=O)N(CCC3=CCCCC3)C1=C[C@H](COCc1ccccc1)O[C@@H]2C	none (no result: proCasp7 act, procasp3 activ, Neddyl block)
O=C(O)c1cc2c(s1)-c1ccccc1OC2	KLK7 zymogen act 34.1 (not shown: Neddyl block) | KLK7 act conf 77.0 | EDANS-DABCYL int 72.7
Nc1cccc2c1C(=O)N(C(=O)c1cccc(S(=O)(=O)N3CCCCCC3)c1)C2=O	KLK7 zymogen act 19.0 (not shown: Neddyl block) | KLK7 act conf 257.8 | EDANS-DABCYL int 269.1
CCC(C)NC(=O)c1cc2c(=O)n3ccccc3nc2s1 (stereo not given)	KLK7 zymogen act 66.1 (not shown: Neddyl block) | KLK7 act conf 60.7 | EDANS-DABCYL int 69.8
COc1cc2c(cc1OC)C(COc1ccc([N+](=O)[O-])cc1)NCC2 (stereo not given)	KLK7 zymogen act 14.3 | KLK7 act conf inactive | EDANS-DABCYL int inactive
O=C(NC(Cc1ccccc1)C(=O)O)/C(=C/c1ccc(Cl)cc1)NC(=O)c1ccco1 (stereo not given)	none
O=c1oc2c(CN3CCOCC3)c(O)c(Cl)cc2c2c1CCCC2	KLK7 zymogen act 53 | KLK7 act conf 66 | EDANS-DABCYL int 67
Oc1ccccc1C=NN1CCN(Cc2ccccc2)CC1	none (no result: proCasp7 act, procasp3 activ, Neddyl block)
COc1cc2c(cc1OC)CN(CC(=O)Nc1cccc(C)c1)CC2	none
Cc1cc(=O)oc2cc(OC(=O)c3ccccc3)ccc12	KLK7 zymogen act 117.2 (not shown: Neddyl block) | KLK7 act conf 519.0 | EDANS-DABCYL int 376.8
CC(=O)Oc1ccc2c(=O)c(-c3ccccc3)c(C)oc2c1	KLK7 zymogen act 121.2 (not shown: Neddyl block) | KLK7 act conf 446.2 | EDANS-DABCYL int 384.3
CC(C)CCn1c(SCC#N)nc2c(sc3ccccc32)c1=O	none
CCc1cc(=O)oc2cc(OCC=C(C)C)ccc12	none
N#CC1C(=O)Nc2cccnc21 (stereo not given)	KLK7 zymogen act 36.6 (not shown: proCasp7 act, procasp3 activ, Neddyl block) | KLK7 act conf 33.9 | EDANS-DABCYL int 33.3
N=c1c(C(=O)NCC2CCCO2)cc2c(=O)n3ccccc3nc2n1C1CCCC1 (stereo not given)	KLK7 zymogen act 105.6 (not shown: Neddyl block) | KLK7 act conf 42.5 | EDANS-DABCYL int 30.2 | K7 EDANS ctr inactive
Cc1ccc(N=Cc2c(O)c3ccccc3n(C)c2=O)cc1	KLK7 zymogen act 29 (no result: proCasp7 act, procasp3 activ) | KLK7 act conf inactive | EDANS-DABCYL int inactive
CC(=O)Oc1ccc2c(=O)c(N3C(=O)c4ccccc4C3=O)c(C)oc2c1C	KLK7 zymogen act 27.5 | KLK7 act conf 34.0 | EDANS-DABCYL int 31.0
Cc1ccc(S(=O)(=O)Oc2ccc(C3C4=C(CCCC4=O)N(CCC(=O)O)C4=C3C(=O)CCC4)cc2Cl)cc1	none (not shown: Neddyl block)
OC1c2cc(Cl)ccc2-c2c(Cl)cc(Cl)cc21 (stereo not given)	none (no result: proCasp7 act, procasp3 activ)
CNc1cncc(-c2ccc(CN3CCOCC3)cc2)n1	KLK7 zymogen act 82 (not shown: proCasp7 act, procasp3 activ, Neddyl block) | KLK7 act conf 67 | EDANS-DABCYL int 78
COc1cccc(N2CCN(CC(=O)NCc3c(F)cccc3F)CC2)c1	none (no result: proCasp7 act, procasp3 activ, Neddyl block)
COC(=O)[C@]12C[C@H](CC(=O)N3CCN(C(=O)c4ccco4)CC3)C(=O)N(Cc3ccco3)C1=C[C@H](C(C)(C)C)O[C@@H]2C	none (no result: proCasp7 act, procasp3 activ, Neddyl block)
COC(=O)CCC(=O)OC1(C)C(=O)C=C2C=C(C3CC3)N(c3ccc(CO)cc3)C=C2C1=O (stereo not given)	none (no result: Neddyl block, KLK7 zymogen act)
CC(C)CN1C(=O)[C@]2(CC(=O)N(C)C2c2ccccc2)c2cc(-n3cc(C4=CCCCC4)nn3)ccc21 (stereo not given in full)	none (no result: proCasp7 act, procasp3 activ, Neddyl block)
CCOc1ccc(-c2ccc(C3=CC(=O)C[C@H](c4ccc(F)cc4)C3)cc2)cc1	none (no result: proCasp7 act, procasp3 activ)
CNc1cncc(-c2ccc(CN(C)C)cc2)n1	KLK7 zymogen act 116 (not shown: proCasp7 act, procasp3 activ, Neddyl block) | KLK7 act conf 72 | EDANS-DABCYL int 82
COCCNC(=O)C(=O)NCC1OCCN1S(=O)(=O)c1cc(F)ccc1F (stereo not given)	none
CC(=O)Nc1ccc(Nc2nc(C)nc3c2nnn3Cc2ccccc2Cl)cc1	none (not shown: Neddyl block)

Compound activity from PubChem.
